Assay results from ChEMBL document CHEMBL2331450, “Potent BRAF kinase inhibitors based on 2,4,5-trisubstituted imidazole with naphthyl and benzothiophene 4-substituents” (Bioorg Med Chem, 2013).

Assays:
[1] = biological target: T1, Serine/threonine-protein kinase B-raf (Homo sapiens, UniProt P15056, V600E); assay: Inhibition of human recombinant N-terminal His-tagged BRAF V600E mutant expressed in Sf9 cells using GST-tagged MEK1 and ATP as substrate incubated for 10 mins prior to ATP addition measured after 45 mins by DELFIA assay
Summary of the method: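 Enzyme assay with the V600E BRAF mutant in vitro; inhibition reported as IC50.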

[2] = Antiproliferative activity against human WM266.4 cells after 6 days by SRB assay; format: functional; details: WM 266-4, 144 h
Summary of the method: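 BRAF-dependent WM266.4 melanoma cells; growth inhibition read by SRB staining and reported as GI50.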

[3] = biological target: T1, Serine/threonine-protein kinase B-raf; assay: Inhibition of BRAF V600E mutant in human WM266.4 cells assessed as inhibition of ERK phosphorylation after 6 hrs by DELFIA assay; format: cell-based
Summary of the method: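 In BRAF-dependent WM266.4 cells, inhibition of ERK phosphorylation measured in a cellular assay and reported as IC50.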

T1 sequence (P15056 2-766 V600E limits assumed): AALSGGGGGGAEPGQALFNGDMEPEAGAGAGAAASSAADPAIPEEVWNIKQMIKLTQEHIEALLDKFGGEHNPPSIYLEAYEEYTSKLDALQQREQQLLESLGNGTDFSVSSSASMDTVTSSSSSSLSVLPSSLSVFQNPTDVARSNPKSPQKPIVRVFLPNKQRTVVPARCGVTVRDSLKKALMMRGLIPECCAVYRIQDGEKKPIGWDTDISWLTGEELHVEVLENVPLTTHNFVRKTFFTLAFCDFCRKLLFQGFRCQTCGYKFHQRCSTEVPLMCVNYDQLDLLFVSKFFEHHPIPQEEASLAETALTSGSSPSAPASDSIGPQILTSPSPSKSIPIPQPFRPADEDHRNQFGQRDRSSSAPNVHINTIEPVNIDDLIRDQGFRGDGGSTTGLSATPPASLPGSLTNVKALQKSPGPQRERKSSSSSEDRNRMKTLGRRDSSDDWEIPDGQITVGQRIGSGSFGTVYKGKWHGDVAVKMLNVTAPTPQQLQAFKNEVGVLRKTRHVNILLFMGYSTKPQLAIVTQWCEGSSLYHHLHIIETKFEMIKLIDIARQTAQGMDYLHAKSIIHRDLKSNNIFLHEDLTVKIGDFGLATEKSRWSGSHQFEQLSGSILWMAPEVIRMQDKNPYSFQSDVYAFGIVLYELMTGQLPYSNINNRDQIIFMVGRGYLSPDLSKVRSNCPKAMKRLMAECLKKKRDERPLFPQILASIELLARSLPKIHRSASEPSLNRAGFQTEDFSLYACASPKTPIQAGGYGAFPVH

Row | Structure (SMILES) | IC50 [1] | GI50 [2] | IC50 [3]
1 | CN(C)CCOc1ccc(-c2nc(-c3ccc4cc(O)ccc4c3)c(-c3ccncc3)[nH]2)cc1 | 8.8 µM | 4.3 µM | 14 µM
2 | CN(C)CCOc1ccc(-c2nc(-c3ccc4c(O)c(Cl)ccc4c3)c(-c3ccncc3)[nH]2)cc1 | 0.042 µM | 1.1 µM | 1.25 µM
3 | CN(C)CCOc1ccc(-c2nc(-c3ccc4c(O)c(F)ccc4c3)c(-c3ccncc3)[nH]2)cc1 | 0.029 µM | 11 µM | 0.25 µM
4 | CN(C)CCOc1ccc(-c2nc(-c3ccc4ccc(=O)[nH]c4c3)c(-c3ccncc3)[nH]2)cc1 | > 100 µM | – | –
5 | CN(C)CCOc1ccc(-c2nc(-c3ccc4[nH]c(=O)ccc4c3)c(-c3ccncc3)[nH]2)cc1 | > 100 µM | – | –
6 | CN(C)CCOc1ccc(-c2nc(-c3ccc4c(=O)[nH]ccc4c3)c(-c3ccncc3)[nH]2)cc1 | > 10 µM | – | –
7 | CN(C)CCOc1ccc(-c2nc(-c3ccc4c(N)nccc4c3)c(-c3ccncc3)[nH]2)cc1 | 1.1 µM | 5.7 µM | 5.1 µM
8 | CN(C)CCOc1ccc(-c2nc(-c3ccc4cc(F)ccc4c3)c(-c3ccncc3)[nH]2)cc1 | > 10 µM | – | –
9 | CN(C)CCOc1ccc(-c2nc(-c3ccc4cc(C(=O)O)ccc4c3)c(-c3ccncc3)[nH]2)cc1 | > 10 µM | – | –
10 | CN(C)CCOc1ccc(-c2nc(-c3ccc(Cl)c(Cl)c3)c(-c3ccncc3)[nH]2)cc1 | 0.58 µM | 1.6 µM | 5.9 µM
11 | CN(C)CCOc1ccc(-c2nc(-c3ccc(F)c(Cl)c3)c(-c3ccncc3)[nH]2)cc1 | > 10 µM | – | –
12 | CN(C)CCOc1ccc(-c2nc(-c3ccc4c(CO)coc4c3)c(-c3ccncc3)[nH]2)cc1 | > 10 µM | – | –
13 | CN(C)CCOc1ccc(-c2nc(-c3ccc4c(C(N)=O)coc4c3)c(-c3ccncc3)[nH]2)cc1 | > 10 µM | – | –
14 | CN(C)CCOc1ccc(-c2nc(-c3ccc4c(C=O)csc4c3)c(-c3ccncc3)[nH]2)cc1 | > 10 µM | – | –
15 | CN(C)CCOc1ccc(-c2nc(-c3ccc4c(CO)csc4c3)c(-c3ccncc3)[nH]2)cc1 | > 10 µM | – | –
16 | CN(C)CCOc1ccc(-c2nc(-c3ccc4c([C@@H](O)C(F)(F)F)csc4c3)c(-c3ccncc3)[nH]2)cc1 | 0.19 µM | 2.1 µM | 2.3 µM
17 | CCCSc1csc2cc(-c3nc(-c4ccc(OCCN(C)C)cc4)[nH]c3-c3ccncc3)ccc12 | 9.4 µM | 2.3 µM | 31 µM
18 | CCC[S+]([O-])c1csc2cc(-c3nc(-c4ccc(OCCN(C)C)cc4)[nH]c3-c3ccncc3)ccc12 (configuration not stated) | > 10 µM | – | –
19 | CSc1csc2cc(-c3nc(-c4ccc(OCCN(C)C)cc4)[nH]c3-c3ccncc3)ccc12 | 14 µM | – | –
20 | CN(C)CCOc1ccc(-c2nc(-c3ccc4c([S+](C)[O-])csc4c3)c(-c3ccncc3)[nH]2)cc1 (configuration not stated) | > 10 µM | – | –
21 | CN(C)CCOc1ccc(-c2nc(-c3ccc4ccc(O)cc4c3)c(-c3ccncc3)[nH]2)cc1 | 1.4 µM | 3.2 µM | 3.6 µM
22 | CN(C)CCOc1ccc(-c2nc(-c3ccc4c(O)cccc4c3)c(-c3ccncc3)[nH]2)cc1 | 0.009 µM | 0.22 µM | 0.39 µM
23 | CCC(O)c1csc2cc(-c3nc(-c4ccc(OCCN(C)C)cc4)[nH]c3-c3ccncc3)ccc12 (racemic) | > 10 µM | – | –
24 | CN(C)CCOc1ccc(-c2nc(-c3ccc4c(C(O)C(F)(F)C(F)(F)F)csc4c3)c(-c3ccncc3)[nH]2)cc1 (racemic) | > 10 µM | – | –
25 | CN(C)CCOc1ccc(-c2nc(-c3ccc4c(C(O)C(F)(F)F)csc4c3)c(-c3ccncc3)[nH]2)cc1 (racemic) | 0.33 µM | 3.1 µM | 2.7 µM
26 | CN(C)CCOc1ccc(-c2nc(-c3ccc4sc(C(O)C(F)(F)F)cc4c3)c(-c3ccncc3)[nH]2)cc1 (racemic) | > 10 µM | – | –
27 | CN(C)CCOc1ccc(-c2nc(-c3ccc(C(O)C(F)(F)F)cc3)c(-c3ccncc3)[nH]2)cc1 (racemic) | > 10 µM | – | –
